MEKK2wt PB1 HTS = modulators of MEK5 binding to wildtype MEKK2, primary screen, biochemical, multiplex bead flow cytometry, Alexa488-MEK5; Mitogen-activated protein kinase kinase kinase 2 (Homo sapiens), Q9Y2U5; Alexa488-MEK5 binding to MEKK2 WT; actives lie on both sides; binding response (% of control), % at 10 µM; 1.1% of 290,000 active; AID 1531, 2009; in the data active means binding response below about 67% or above about 130%
MEKK2mut PB1 HTS = MEK5 binding signal on mutant MEKK2 PB1, primary screen, biochemical, multiplex bead flow cytometry, Alexa488-MEK5 | 0.35% of 290,000 active | percent response, % at 10 µM | Alexa488-MEK5 binding to MEKK2 mutant; in the data active means percent response above about 24%, passing the limit was not always enough
IMP-1 inhibitor = IMP-1 metallo-beta-lactamase inhibitors, primary screen, biochemical, epi-absorbance readout, Pseudomonas aeruginosa enzyme. metallo-beta-lactamase IMP-1 (Pseudomonas aeruginosa). purified IMP-1, nitrocefin hydrolysis, epi-absorbance fluorescence. inhibition, % at 5.6 µM. 0.45% of 290,000 active;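 active means inhibition above the mean plus 3 SD of all compounds in the same screening run, cut at about 4.5% in these data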;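 further: 0% = IMP-1 with DMSO and 100% = DMSO wells lacking enzyme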
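system = purified recombinant IMP-1 beta-lactamase | amount = 0.2 nM IMP-1, as dispensed | medium = HEPES buffer pH 7.1 with ZnSO4 and Brij 35 | times = 25 °C, 15 min preincubation, 25 min reaction | detection = plate fluorescence quenching by hydrolysis product, ex 480/em 530 nm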
VIM-2 inh = VIM-2 metallo-beta-lactamase inhibitors, primary screen, biochemical, epi-absorbance readout, Pseudomonas aeruginosa enzyme. 0.89% of 290,000 active. inhibition, % at 5.6 µM. purified VIM-2, nitrocefin hydrolysis, epi-absorbance fluorescence. AID 1527, 2009;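 active means inhibition above the mean of all tested compounds plus 3 SD, cutoff set per screening run, cut at about 7.5% in these data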;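 further: red hydrolysis product quenches plate fluorescence so inhibitors raise well fluorescence; 0% = enzyme with DMSO and 100% = DMSO without enzyme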
MEKK3 PB1 HTS = modulators of MEKK3-MEK5 PB1 binding, primary screen, biochemical, wildtype MEKK3, multiplex bead flow cytometry, Alexa488-MEK5. bead-based flow cytometry, Alexa488-MEK5 binding to MEKK3; actives lie on both sides; 0 = blocked by unlabeled MEK5, 100 = vehicle. binding response (% of control), % at 10 µM. 1.4% of 290,000 active. AID 1529, 2009;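 active means binding response more than 3 SD above or below the average of its plate-row segment, actives on both sides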;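 further: Alexa488 bead fluorescence after subtracting the streptavidin-only scavenger bead signal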
Target sequence (Q99759 whole entry, looked up): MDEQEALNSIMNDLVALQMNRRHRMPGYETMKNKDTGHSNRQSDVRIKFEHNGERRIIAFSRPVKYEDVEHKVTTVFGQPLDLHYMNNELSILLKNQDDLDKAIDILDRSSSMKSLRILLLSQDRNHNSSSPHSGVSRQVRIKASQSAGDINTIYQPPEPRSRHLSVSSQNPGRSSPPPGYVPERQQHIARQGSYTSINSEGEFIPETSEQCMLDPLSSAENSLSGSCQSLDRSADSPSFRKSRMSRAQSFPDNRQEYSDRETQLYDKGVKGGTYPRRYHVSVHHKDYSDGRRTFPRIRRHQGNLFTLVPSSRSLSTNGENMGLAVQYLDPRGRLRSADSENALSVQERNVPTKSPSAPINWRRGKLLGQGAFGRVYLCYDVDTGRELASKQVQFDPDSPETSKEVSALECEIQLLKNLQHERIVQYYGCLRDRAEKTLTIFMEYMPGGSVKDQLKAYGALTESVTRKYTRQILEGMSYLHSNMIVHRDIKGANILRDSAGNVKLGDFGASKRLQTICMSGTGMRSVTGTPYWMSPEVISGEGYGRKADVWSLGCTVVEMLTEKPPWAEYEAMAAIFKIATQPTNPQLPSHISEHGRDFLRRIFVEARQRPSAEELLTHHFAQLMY
Active calls of the source: *; . = no result shown. The list is not random: actives were taken first. Their share in the collection is about 3.4%.

SMILES	MEKK2wt PB1 HTS	MEKK2mut PB1 HTS	IMP-1 inhibitor	VIM-2 inh	MEKK3 PB1 HTS
Cc1sc2ncnc(NCC(c3ccccc3)N(C)C)c2c1C (stereo not drawn)	100	-2	-3	8.7*	100
Cc1cccc2sc(NC(=O)CN3C(=O)NC4(CCCC4)C3=O)nc12	95	-6	0	1	97
COCCn1c(SCC(=O)Nc2ccccc2C(F)(F)F)nc2ccccc2c1=O	98	-2	1	0	95
CCN(CC)CCn1nc(C)nc1-c1ccccc1O	108	6	-3	-5	112
COc1cc(CNCc2ccccn2)ccc1OCc1ccc(Cl)c(Cl)c1	122	5	-5	10*	97
CC(C)CNc1nnnc2c1sc1nc(N3CCOCC3)c3c(c12)CC(C)(C)SC3	94	2	0	1	103
CCSc1nc(NCCN(C)C)c2c3c(sc2n1)COC(C)(CC)C3 (stereo not drawn)	135	21	-3	8.5*	120
Cn1cc(CN2CCN(Cc3cccnc3)CC2)c(-c2ccc3c(c2)OCCO3)n1	103	-7	-2	-4	106
COc1ccc(NC(=O)NCc2cccnc2)c(OC)c1	106	4	16*	0	100
O=C1N(O)C2(C=CCCC2)/C(=N\O)C12CCCCC2 (stereo not drawn)	107	8	1	10*	103
COc1ccc(/C(C)=N\Nc2nc(-c3ccccc3)cc(=O)[nH]2)cc1	101	0	-3	-3	99
COc1ccc(-c2cnc(N)n2C)cc1	-8.0*	-36	-2	-2	98
CN1CCN(C(=O)c2cc3c(=O)n4ccccc4nc3s2)CC1	102	11	0	7.9*	102
CCOC(=O)c1oc2ccc(OC)cc2c1NC(=O)CN1CCN(C)CC1	99	2	-4	1	97
COc1ccc(NC(=O)CCC(=O)c2cccs2)cc1S(=O)(=O)Nc1ccc(Cl)cc1	119	20	-1	-4	110
O=S(=O)(NC1CCCCC1Nc1ccc(Cl)cc1)c1ccccc1 (stereo not drawn)	108	-1	-4	-1	104
O=C(NC1CCCCC1)C1CCN(S(=O)(=O)c2cccs2)CC1	100	0	4.8*	3	98
CC(C)CN(C(=O)COC(=O)c1cncc(Br)c1)c1c(N)n(Cc2ccccc2)c(=O)[nH]c1=O	92	4	-3	-4	98
Cc1cccc(-n2c(-c3ccoc3C)n[nH]c2=S)c1	106	-1	-1	9.1*	99
CCc1nn(CC(=O)NCCc2ccc(S(N)(=O)=O)cc2)c(=O)c2cc3sccc3n12	98	0	2	4	102
COCCn1c(=S)[nH]c2cc(C(=O)NC(C)C)ccc2c1=O	94	0	-3	1	101
O=C(NCCCO)c1c(O)c2cccc3c2n(c1=O)CCC3	106	10	-3	11*	109
COc1ccccc1-c1nnc(SC(C(=O)c2c[nH]c3ccccc23)c2ccccc2)n1C (stereo not drawn)	97	-11	-3	3	102
Cc1c(C(=O)O)cccc1-c1ccc(/C=C2/NC(=O)N(c3ccccc3)C2=O)o1	-10*	2	-2	-4	99
C=CCNC(=O)c1onc(CSc2ccc(C)c(C)c2)c1C(=O)O	108	4	-2	0	107
SMILES	MEKK2wt PB1 HTS	MEKK2mut PB1 HTS	IMP-1 inhibitor	VIM-2 inh	MEKK3 PB1 HTS
c1coc(-c2nnc3sc(-c4cccs4)nn23)c1	99	-8	0	7.9*	100
O=C(C1=C(O)C(=O)N(CCc2ccccc2)C1c1cccnc1)c1ccco1 (stereo not drawn)	99	-3	5.9*	4	97
O=S(=O)(NCC1CCCN(Cc2ccccc2)C1)c1cccc2cccnc12 (stereo not drawn)	115	12	-2	-3	109
COc1ccc(CCC(=O)Nc2nc(C)c(C(=O)N(C)C)s2)cc1	96	-1	11*	-4	100
COc1ccc(N2COC3c4cccc5cccc(c45)C32)cc1 (stereo not drawn)	102	1	4.7*	1	112
CCc1c(C)c2cc(Cl)c(O)c(CN(CC)CC)c2oc1=O	102	0	8.8*	-2	93
